Test results published in paper PMC4726456 (Cell, 2014).
Changes are numbered by the printed parent chain. In names and notes the source's numbering stands. Several values for one entry are separate records, joined by “and”; a condition that tells them apart may be missing. Equal entries are not always repeated.

Columns and labels:
[1] = test system: microtubules; assay type: biochemical; conditions: for Effect on microtubule acetylation by TAT: saturating concentration of MAP
[2] = test system: microtubules; assay: Single-molecule TIRF of TAT-GFP scanning on microtubules; assay type: binding; conditions: for Effect on TAT-GFP microtubule scanning: saturating concentration of MAP
[3] = test system: microtubules and tubulin; assay: Acetylation activity of TAT mutants with microtubules and tubulin; assay type: biochemical; conditions: Figure 2C
[4] = test system: dolastatin-induced tubulin rings; assay: Stacking of dolastatin-induced tubulin rings by TAT; conditions: Figures S3D, S3E
[5] = test system: S. cerevisiae microtubules; assay: Single-molecule TIRF of TAT-GFP on S. cerevisiae microtubules; assay type: binding, Saccharomyces cerevisiae; conditions: purified S. cerevisiae microtubules and engineered with human C-terminal tails
[6] = test system: tubulin; assay: Activity of bead-coupled biotinylated TAT with tubulin; assay type: biochemical; conditions: 1 µm streptavidin beads; Figure 6A
In short: (§1)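 Biotinylated TAT was either immobilized on 1 µm diameter streptavidin beads or left free in solution. Each form was reacted with tubulin or with microtubules. Activity was normalized to the free enzyme. About 15% unpolymerized tubulin was present in the microtubule reactions.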

[7] = test system: microtubules; assay: Activity of bead-coupled biotinylated TAT with microtubules; assay type: biochemical; conditions: 1 µm streptavidin beads; Figure 6A
In short: as §1

[8] = test system: unpolymerized tubulin; assay: TAT-tubulin complex formation by analytical ultracentrifugation; assay type: binding; conditions: TAT concentrations as high as 40 µM
[9] = test system: microtubules; assay: Immunofluorescence of acetylation distribution on microtubules; assay type: biochemical; conditions: taxol stabilized microtubules; antibody specific for acetylated tubulin; Figure 4
In short: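 Recombinant TAT acetylated taxol-stabilized microtubules in vitro. Excess enzyme was used at a 10:1 TAT:tubulin molar ratio and sampled over a time course. Marks were detected by immunofluorescence. Line-scans were taken along microtubules in the acetylated-tubulin channel. End analysis at 15 s averaged 25 line-scans from the tip to 5 µm inward.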

[10] = test system: TAT; conditions: ref Friedmann et al., 2012; cited from earlier work
[11] = test system: tubulin; assay: Tubulin acetylation assay; assay type: biochemical
[12] = test system: tubulin polymers; assay: TAT activity with tubulin polymers of diverse geometries; assay type: biochemical; conditions: Figure 3A, N≥3
In short: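 Microtubule substrate was stabilized with 20 µM taxol. Negative-stain EM confirmed dolastatin-10 rings, Zn sheets and microtubules under the reaction conditions. Values are means ± S.E.M. (N≥3), compared by t-test.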

[13] = molecular target: microtubules; assay: TAT binding to microtubules in sedimentation assays; conditions: read-out: Kd for microtubules, Figure S3B and C
[14] = test system: microtubules; assay: Microtubule acetylation assay; assay type: biochemical; conditions: bulk measurements

B1: kinesin: motor domain of kinesin-5 (protein)
chain: MASQPNSSAKKKEEKGKNIQVVVRCRPFNLAERKASAHSIVECDPVRKEVSVRTGGLADKSSRKTYTFDMVFGASTKQIDVYRSVVCPILDEVIMGYNCTIFAYGQTGTGKTFTMEGERSPNEEYTWEEDPLAGIIPRTLHQIFEKLTDNGTEFSVKVSLLEIYNEELFDLLNPSSDVSERLQMFDDPRNKRGVIIKGLEEITVHNKDEVYQILEKGAAKRTTAATLMNAYSSRSHSVFSVTIHMKETTIDGEELVKIGKLNLVDLAGSENIGRSGAVDKRAREAGNINQSLLTLGRVITALVERTPHVPYRESKLTRILQDSLGGRTRTSIIATISPASLNLEETLSTLEYAHRAKNILNKPEVNQKLTKKALIKEYTEEIERLKRDLAAAREKNGVYISEENFRVMSGKLTVQEEQIVELIEKIGAVEEELNRVTELFMDNKNELDQCKSDLQNKTQELETTQKHLQETKLQLVKEEYITSALESTEEKLHDAASKLLNTVEETTKDVSGLHSKLDRKKAVDQHNAEAQDIFGKNLNSLFNNMEELIKDGSSKQKAMLEVHKTLFGNLLSSSVSALDTITTVALGSLTSIPENVSTHVSQIFNMILKEQSLAAESKTVLQELINVLKTDLLSSLEMILSPTVVSILKINSQLKHIFKTSLTVADKIEDQKKELDGFLSILCNNLHELQENTICSLVESQKQCGNLTEDLKTIKQTHSQELCKLMNLWTERFCALEEKCENIQKPLSSVQENIQQKSKDIVNKMTFHSQKFCADSDGFSQELRNFNQEGTKLVEESVKHSDKLNGNLEKISQETEQRCESLNTRTVYFSEQWVSSLNEREQELHNLLEVVSQCCEASSSDITEKSDGRKAAHEKQHNIFLDQMTIDEDKLIAQNLELNETIKIGLTKLNCFLEQDLKLDIPTGTTPQRKSYLYPSTLVRTEPREHLLDQLKRKQPELLMMLNCSENNKEETIPDVDVEEAVLGQYTEEPLSQEPSVDAGVDCSSIGGVPFFQHKKSHGKDKENRGINTLERSKVEETTEHLVTKSRLPLRAQINL
Effect on microtubule acetylation by TAT ([1]; Figure 5F): no effect | Effect on TAT-GFP microtubule scanning ([2]; Figure 5F): no effect

B2: doublecortin: microtubule binding protein covering the fenestration at the vertices between four tubulin dimers (protein)
chain: MELDFGHFDERDKTSRNMRGSRMNGLPSPTHSAHCSFYRTRTLQALSNEKKAKKVRFYRNGDRYFKGIVYAVSSDRFRSFDALLADLTRSLSDNINLPQGVRYIYTIDGSRKIGSMDELEEGESYVCSSDNFFKKVEYTKNVNPNWSVNVKTSANMKAPQSLASSNSAQARENKDFVRPKLVTIIRSGVKPRKAVRVLLNKKTAHSFEQVLTDITEAIKLETGVVKKLYTLDGKQVTCLHDFFGDDDVFIACGPEKFRYAQDDFSLDENECRVMKGNPSATAGPKASPTPQKTSAKSPGPMRRSKSPADSGNDQDANGTSSSQLSTPKSKQSPISTPTSPGSLRKHKDLYLPLSLDDSDSLGDSM
Effect on microtubule acetylation by TAT ([1]; Figure 5F): no effect | Effect on TAT-GFP microtubule scanning ([2]; Figure 5F): no effect

B3: F105A TAT mutant: F105A TAT mutant defective in acetylation (protein)
chain: MEFPFDVDALFPERITVLDQHLRPPARRPGTTTPARVDLQQQIMTIIDELGKASAKAQNLSAPITSASRMQSNRHVVYILKDSSARPAGKGAIIGFIKVGYKKLAVLDDREAHNEVEPLCILDFYIHESVQRHGHGRELFQYMLQKERVEPHQLAIDRPSQKLLKFLNKHYNLETTVPQVNNFVIFEGFFAHQHRPPAPSLRATRHSRAAAVDPTPAAPARKLPPKRAEGDIKPYSSSDREFLKVAVEPPWPLNRAPRRATPPAHPPPRSSSLGNSPERGPLRPFVPEQELLRSLRLCPPHPTARLLLAADPGGSPAQRRRTRGTPPGLVAQSCCYSRHGGVNSSSPNTGNQDSKQGEQETKNRSASEEQALSQDGSGEKPMHTAPPQAPAPPAQSWTVGGDILNARFIRNLQERRSTRPW
Effect of mutation on TAT activity ([3]; N≥3): defective in acetylation | Effect of mutation on TAT activity ([3]; N≥3, listed as Phe105): severely impairs enzyme activity with both tubulin and microtubules | Stacking of dolastatin-induced tubulin rings [4]: impaired in stack formation

B4: TAT-GFP: purified TAT-GFP for single-molecule TIRF microscopy (protein)
chain: B3 chain with A105F
modifications: left off: GFP, end not stated, kept
Activity of GFP fusion vs untagged protein ([1]; Figure S5): comparable to that of the untagged protein | Interaction time (τ), doublecortin ([2]; microtubules with saturating doublecortin): 1.4 s | 1D diffusion coefficient on microtubules ([2]; undecorated microtubules, MSD fit, 100 ms frames, mean, legend: fit): 0.27 µm^2/s and 0.27 ± 0.01 µm^2/s | Scan starting position ([2]; undecorated microtubules, N=163, Figure 5D): randomly distributed on the microtubule, showing no bias for ends | Interaction time (τ) on microtubules ([2]; undecorated microtubules, exponential fit corrected for photobleaching, N=269): 1.5 s and 1.5 ± 0.3 s | Scanning on S. cerevisiae microtubules [5]: do not observe TAT-GFP scanning

B5: bead-coupled TAT: C-terminally biotinylated TAT construct coupled to streptavidin beads 1 µm in diameter (protein, UniProt Q5SQI0 1-421, looked up)
Alpha-tubulin …: B3 chain with A105F
modifications: C-terminal biotin, streptavidin beads
Activity with tubulin when bead-coupled [6]: retained activity with tubulin | Reduction of activity with microtubules on bead coupling [7]: ~89%

B6: TAT: Homo sapiens TAT (1–196) expressed in Escherichia coli as a GST-fusion (protein)
chain: MEFPFDVDALFPERITVLDQHLRPPARRPGTTTPARVDLQQQIMTIIDELGKASAKAQNLSAPITSASRMQSNRHVVYILKDSSARPAGKGAIIGFIKVGYKKLFVLDDREAHNEVEPLCILDFYIHESVQRHGHGRELFQYMLQKERVEPHQLAIDRPSQKLLKFLNKHYNLETTVPQVNNFVIFEGFFAHQHRP
modifications: left off: GST, end not stated, state not stated
Acetylation of unmodified microtubules vs brain microtubules ([1]; Figures S5G and S5H): as effectively as brain microtubules | Microtubule acetylation after removal of C-terminal tails ([1]; subtilisin microtubules, Figure 5F): unaffected by removal of the C-terminal tails | Stable complex formation with unpolymerized tubulin [8]: undetectable | Distribution of acetylation along microtubule [9]: acetylates along the entire microtubule without a preference for ends | Km [10]: ~32 µM | Catalytic rate with tubulin [11]: 0.4 h⁻¹ | TAT activity with microtubules vs unpolymerized tubulin [12]: largest activity enhancement over unpolymerized tubulin is seen with microtubules | Stacking of dolastatin-induced tubulin rings [4]: promotes stacking of dolastatin-induced tubulin rings in a dose-dependent manner | Total microtubule length scanned, subtilisin-treated vs untreated microtubules ([2]; 50 microtubules, Figure 5F): covers the same total microtubule length | Interaction time (τ), labeled spastin ([2]; microtubules coated with DyLight 550 labeled spastin, ATPγS): 1.5 s | Average microtubule length scanned ([2]; undecorated microtubules, Figure S5B): 2.9 µm | Maximum scan excursion ([2]; undecorated microtubules, excursions up to, Figure S5B): up to 10.4 µm | Kd [13]: ~44 µM | Acetylation rate with microtubules [14]: ~1.6 h⁻¹
